Measured values from different studies.
Protocols differ between the studies behind these lines.
Target: Tyrosine-protein kinase receptor UFO (AXL, Homo sapiens, UniProt P30530)
Sequence (P30530 1-894, as in one of the studies): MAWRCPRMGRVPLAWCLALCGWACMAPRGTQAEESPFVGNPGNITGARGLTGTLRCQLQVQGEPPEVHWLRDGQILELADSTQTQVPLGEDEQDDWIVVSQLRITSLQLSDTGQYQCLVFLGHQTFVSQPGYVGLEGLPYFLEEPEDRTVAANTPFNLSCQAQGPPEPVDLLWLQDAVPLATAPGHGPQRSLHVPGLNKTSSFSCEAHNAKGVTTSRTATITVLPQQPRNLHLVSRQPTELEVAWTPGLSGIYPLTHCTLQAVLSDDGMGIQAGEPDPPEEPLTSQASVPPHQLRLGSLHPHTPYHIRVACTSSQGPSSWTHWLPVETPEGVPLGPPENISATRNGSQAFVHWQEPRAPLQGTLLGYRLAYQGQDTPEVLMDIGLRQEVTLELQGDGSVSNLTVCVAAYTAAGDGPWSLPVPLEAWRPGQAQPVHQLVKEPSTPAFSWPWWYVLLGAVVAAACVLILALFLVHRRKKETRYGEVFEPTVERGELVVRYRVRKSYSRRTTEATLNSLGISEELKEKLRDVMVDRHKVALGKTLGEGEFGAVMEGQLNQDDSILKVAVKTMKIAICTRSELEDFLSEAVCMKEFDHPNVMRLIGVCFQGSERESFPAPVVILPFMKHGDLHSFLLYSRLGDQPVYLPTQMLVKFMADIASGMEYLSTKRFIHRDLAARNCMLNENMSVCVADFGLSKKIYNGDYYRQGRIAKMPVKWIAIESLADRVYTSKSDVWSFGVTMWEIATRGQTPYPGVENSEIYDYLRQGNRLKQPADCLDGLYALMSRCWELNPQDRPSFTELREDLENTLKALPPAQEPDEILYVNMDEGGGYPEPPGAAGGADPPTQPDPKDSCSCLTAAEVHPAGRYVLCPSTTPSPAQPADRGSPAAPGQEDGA

| SMILES | read-out | action | technique | cell line | concentration | endpoint | value |
| --- | --- | --- | --- | --- | --- | --- | --- |
| CCCOc1ccc(OC)c(F)c1C(=O)c1ccc(C(=O)N[C@@H]2CNC[C@H]2NC(=O)c2ccc3[nH]ncc3c2)cc1 | enzyme activity | inhibitor |  |  | 10 µM | remaining activity | 23% |
| Cc1ccc(Nc2nccc(N(C)c3ccc4c(C)n(C)nc4c3)n2)cc1S(N)(=O)=O | cell-free assay |  |  |  | 0.5 µM | remaining signal | 78.1% |
| O=C(Nc1ccc(Oc2ccc(F)cc2)cc1)N1CCc2ncccc2[C@H]1c1ccc(F)cc1 | cell-free assay |  | competition with immobilised ligand |  | 1 µM | remaining binding | 77% |
| CNC(=O)c1cc(Oc2ccc(NC(=O)Nc3ccc(Cl)c(C(F)(F)F)c3)cc2)ccn1 | enzyme activity | inhibitor |  |  | 10 µM | inhibition | 68% |
| CN(C)C(=O)Cn1cc(-c2nc([C@@](C)(c3ccc(-c4cnc(N)nc4)cc3)C3CC3)no2)cn1 | cell-free assay |  | competition with immobilised ligand |  | 1 µM | remaining binding | 98% |
| CCCS(=O)(=O)Nc1ccc(F)c(C(=O)c2c[nH]c3ncc(-c4ccc(Cl)cc4)cc23)c1F | enzyme activity | inhibitor |  |  | 1 µM | inhibition | < 10% |
| CC/C(=N\NC(=O)NCc1cccc(O)c1)c1ccc(O)c(C)c1O | enzyme activity | inhibitor |  |  | 0.1 µM | inhibition | 1.3% |
| O=C1NC(=O)c2cc(Nc3ccc(F)cc3)c(Nc3ccc(F)cc3)cc21 | cell-free assay |  |  |  | 0.5 µM | remaining signal | 104% |
| Cc1ccc(C(=O)NCc2ccsc2)cc1C#Cc1cn(C(C)C)c2ncnc(N)c12 | enzyme activity | inhibitor |  |  | 1 µM | activity vs control | 72% |
| CCN(CC)CCNC(=O)c1c(C)[nH]c(/C=C2\C(=O)Nc3ccc(F)cc32)c1C | enzyme activity | inhibitor |  |  | 0.1 µM | remaining activity | 41% |
| CNCc1ccc(-c2cc(-c3nc(-c4ccc(S(=O)(=O)C(C)C)cc4)cnc3N)on2)cc1 | enzyme activity | inhibitor |  |  | 2 µM | inhibition | 75% |
| CCN(CC)CCNC(=O)c1c(C)[nH]c(/C=C2\C(=O)Nc3ccc(Cl)cc32)c1C | enzyme activity | inhibitor |  |  | 0.5 µM | remaining activity | 25.2% |
| Cc1[nH]c(/C=C2\C(=O)Nc3ccc(F)cc32)c(C)c1C(=O)N[C@H]1CCN(C(=O)N(C)C)C1 | enzyme activity | inhibitor |  |  | 0.1 µM | remaining activity | 89% |
| Nc1ncnc2occ(-c3ccc(NC(=O)Nc4cc(C(F)(F)F)ccc4F)cc3)c12 | cell-free assay |  |  |  | 20 µM | remaining signal | 21% |
| CCN(CC)CCNC(=O)c1c(C)[nH]c(/C=C2\C(=O)Nc3ccc(F)cc32)c1C | enzyme activity | inhibitor |  |  | 0.3 µM | inhibition | 75% |
| CS(=O)(=O)CCNCc1ccc(-c2ccc3ncnc(Nc4ccc(OCc5cccc(F)c5)c(Cl)c4)c3c2)o1 | cell-free assay |  |  |  | 0.5 µM | remaining signal | 96.2% |

| SMILES | read-out | action | technique | cell line | concentration | endpoint | value |
| --- | --- | --- | --- | --- | --- | --- | --- |
| O=C(Nc1cnn(-c2csc(C(=O)NC3COC3)c2)c1)Nc1ccccc1Cl | enzyme activity | inhibitor |  |  | 5 µM | remaining activity | 96.7% |
| Clc1ccc(Nc2nnc(Cc3ccncc3)c3ccccc23)cc1 | cell-free assay |  |  |  | 0.5 µM | remaining signal | 98.3% |
| CCCOc1ccc([C@H]2[C@H](C(=O)O)[C@@H](c3ccc4c(c3)OCO4)CN2CC(=O)Nc2c(CC)cccc2CC)cc1 | cell-free assay |  | competition with immobilised ligand |  | 1 µM | remaining binding | 83% |
| Cc1ccc(C(=O)Nc2ccc(CN3CCN(C)CC3)c(C(F)(F)F)c2)cc1C#Cc1cnc2cccnn12 | enzyme activity |  |  |  | 23.5 nM | remaining activity | 45% |
| CS(=O)(=O)N1CCCC(NC(=O)[C@H](CCC2CCCCC2)NC(=O)c2ccc(CNc3ncnc4c3nnn4-c3ccccc3)cc2)C1 (some centres unmarked) | cell-free assay |  | competition with immobilised ligand |  | 0.1 µM | remaining binding | 79% |
| CCN1CCN(Cc2ccc(NC(=O)c3ccc(C)c(Oc4ccnc5[nH]ccc45)c3)cc2C(F)(F)F)CC1 | target engagement in cells | inhibitor | chemoproteomics | A-375 | 5 µM | inhibition | -35.7% |
| CC1=C(C#N)[C@@H](c2ccc3[nH]nc(C)c3c2)C(C#N)=C(c2ccc(Cl)cc2)N1 | cell-free assay |  | competition with immobilised ligand |  | 1 µM | remaining binding | 100% |
| CCN(CC)c1ccc(C2=NNC(=O)CC2C)cc1[N+](=O)[O-] (centres unmarked) | enzyme activity | inhibitor |  |  | 10 µM | remaining activity | 94% |
| CNCc1ccccc1-c1csc([C@H](C)Nc2nc(C)nc3cc(OC)c(OC)cc23)c1 | cell-free assay |  | competition with immobilised ligand |  | 1 µM | remaining binding | 100% |
| CC(C)(C)c1nc2c(s1)c1nc(N)ncc1c1ccc(NS(=O)(=O)c3c(F)cccc3F)c(F)c12 | enzyme activity | inhibitor | radiometric |  | 1 µM | remaining activity | 100% |
| COc1ccc(C(=O)Nc2sc3c(c2C(N)=O)CCCC3)cc1OC | enzyme activity | inhibitor |  |  | 0.5 µM | remaining activity | 84.4% |
| COc1cc2ncnc(Nc3ccc(Oc4ccccc4)c(C)c3C)c2cc1OC | enzyme activity | inhibitor |  |  | 1 µM | inhibition | -3% |
| COc1ccc2cc(OCC3(C(=O)O)CN(C(=O)c4ccc(F)cc4)C3)ccc2c1 | cell-free assay |  | competition with immobilised ligand |  | 1 µM | remaining binding | 100% |
| COc1cc(Cl)c(C(=O)N[C@@H](CN[C@H]2CC[C@@H](N)CC2)Cc2ccc(C#N)cc2)cc1-c1ccc(CN[C@H](C)c2ccc(C)cc2)o1 | enzyme activity | inhibitor |  |  | 1 µM | remaining activity | 56% |
| CNC(=O)Nc1ccc2c(c1)[C@@]1(CC2)OC(=O)N(CC(=O)N(Cc2ccc(F)cc2)[C@@H](C)C(F)(F)F)C1=O | cell-free assay |  | competition with immobilised ligand |  | 1 µM | remaining binding | 67% |
| O=C1Nc2ccc(Cl)cc2C1=Cc1cc(Cl)c(O)c(Cl)c1 | cell-free assay |  |  |  | 0.5 µM | remaining signal | 106% |
